Measurements published in ChEMBL document CHEMBL1122773 (1984).
Converted amounts (≈) assume the structure as drawn.

Key:
Format in all cases: functional
Mus musculus [1] = assay: (§1) In vivo antibacterial activity against Escherichia coli(UC 311) infected mice after oral administration
How it was run: (§2)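 Fresh drug solutions were given subcutaneously (0.2 mL) or by oral intubation (0.5 mL), per line. Dosing was immediately after infection, then daily for 4 consecutive days, with 3 further days of observation. CD50 was calculated by Spearman-Karber.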

Mus musculus [2] = assay: In vivo antibacterial activity against Escherichia coli (UC no 311) infected mice after sc administration; how it was run: as §2
Mus musculus [3] = assay: In vivo antibacterial activity against Klebsiella pneumoniae (UC 58) infected mice after sc administration; how it was run: as §2
Mus musculus [4] = assay: In vivo antibacterial activity against Pasteurella multocida (UC no 264) infected mice after sc administration; how it was run: as §2
Mus musculus [5] = assay: In vivo antibacterial activity against Plasmodium berghei infected mice (Mus musculus) after subcutaneous administration
Mus musculus [6] = assay: In vivo antibacterial activity against Proteus vulgaris (UC no 347) infected mice after sc administration; how it was run: as §2
Mus musculus [7] = assay: In vivo antibacterial activity against Streptococcus pneumoniae […](UC 3213) infected mice after sc administration; how it was run: as §2
Mus musculus [8] = assay: In vivo antibacterial activity against Streptococcus pyogenes(UC 152) infected mice after oral administration; how it was run: as §2
Mus musculus [9] = assay: In vivo antibacterial activity against Streptococcus pyogenes(UC 152) infected mice after sc administration; how it was run: as §2
Mus musculus [10] = assay: (§3) In vivo antibacterial activity against Pasteurella multocida(UC 264) infected mice after oral administration; how it was run: as §2
Mus musculus [11] = assay: (§4) In vivo antibacterial activity against Proteus vulgaris(UC 347) infected mice after oral administration; how it was run: as §2
Mus musculus [12] = assay: In vivo antibacterial activity against Streptococcus pneumoniae III(UC 3213) infected mice after oral administration; how it was run: as §2
Mus musculus [13] = assay: (§5) In vivo antibacterial activity against Klebsiella pneumoniae(UC 58) infected mice after oral administration; how it was run: as §2
Mus musculus [14] = assay: In vivo antibacterial activity against Streptococcus pneumoniae I (UC 41) infected mice after sc administration; how it was run: as §2
Actinomyces naeslundii = assay: In vitro antibacterial activity against the anaerobic Actinomyces naeslundii (Strain UC no.5920)
Bacteroides fragilis [15] = assay: In vitro antibacterial activity against the anaerobic Bacteroides fragilis (Strain UC no.6864)
How it was run: (§6)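 Agar dilution with serial twofold drug dilutions in Schaedler broth mixed into molten Wilkens-Chalgren agar. Strains grown 48 h on Schaedler agar, suspended to 0.5 McFarland, and 0.001 mL spotted by replicator. All steps done anaerobically. Incubation 48 h at 37 °C. MIC is the least drug inhibiting growth; a faint film or fewer than three colonies scored negative.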

Bacteroides fragilis [16] = assay: In vitro antibacterial activity against the anaerobic Bacteroides fragilis (Strain UC no.6862); how it was run: as §6
Bacteroides fragilis [17] = assay: In vitro antibacterial activity against the anaerobic Bacteroides fragilis (Strain UC no.6428)
[18] = system: Bacteroides thetaiotaomicron; assay: In vitro antibacterial activity against the anaerobic Bacteroides thetaiotaomicron (Strain UC no.6512); how it was run: as §6
Clostridioides difficile [19] = assay: In vitro antibacterial activity against the anaerobic Clostridium difficile (Strain UC no.6834); how it was run: as §6
Clostridioides difficile [20] = assay: In vitro antibacterial activity against the anaerobic Clostridium difficile (Strain UC no.6857); how it was run: as §6
Clostridioides difficile [21] = assay: In vitro antibacterial activity against the anaerobic Clostridium difficile (Strain UC no.6858); how it was run: as §6
Clostridium novyi = assay: In vitro antibacterial activity against the anaerobic Clostridium novyi B(Strain UC no.6329); how it was run: as §6
Clostridium perfringens [22] = assay: In vitro antibacterial activity against the anaerobic Clostridium perfringens (Strain UC no.247)
Clostridium perfringens [23] = assay: In vitro antibacterial activity against the anaerobic Clostridium perfringens (Strain UC no.6509)
[24] = system: Paraclostridium bifermentans; assay: In vitro antibacterial activity against the anaerobic Clostridium bifermentans (Strain UC no.6507); how it was run: as §6
Clostridium tertium = assay: In vitro antibacterial activity against the anaerobic Clostridium tertium(Strain UC no.6508); how it was run: as §6
Escherichia coli = assay: as §1; how it was run: as §2
Eggerthella lenta = assay: In vitro antibacterial activity against the anaerobic Eubacterium lentum(Strain UC no.6522); how it was run: as §6
Eubacterium limosum = assay: In vitro antibacterial activity against the anaerobic Eubacterium limosum(Strain UC no.6515); how it was run: as §6
Fusobacterium varium = assay: In vitro antibacterial activity against the anaerobic Fusobacterium varium(Strain UC no.6052); how it was run: as §6
[25] = system: Fusobacterium necrophorum; assay: In vitro antibacterial activity against the anaerobic Fusobacterium necrophorum (Strain UC no.6568); how it was run: as §6
Fusobacterium nucleatum [26] = assay: In vitro antibacterial activity against the anaerobic Fusobacterium nucleatum (Strain UC no.6324); how it was run: as §6
Fusobacterium nucleatum [27] = assay: In vitro antibacterial activity against the anaerobic Fusobacterium nucleatum (Strain UC no.6516); how it was run: as §6
Klebsiella pneumoniae [28] = assay: In vivo antibacterial activity against Klebsiella pneumoniae(UC no 58) infected mice after sc administration; how it was run: as §2
Pasteurella multocida [29] = assay: In vitro antibacterial activity against the aerobic Pasteurella multocida (Strain UC no.264)
How it was run: (§7)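 Broth microdilution in brain/heart infusion broth with twofold drug dilutions. Inoculum was a standardized suspension giving 10⁵ viable cells/mL final. Plates were incubated 20 h at 37 °C. MIC (mcg/mL) = lowest concentration with no visible growth.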

Pasteurella multocida [30] = assay: as §3; how it was run: as §2
Plasmodium berghei = assay: In vivo activity against Plasmodium berghei in mice (Mus musculus) after subcutaneous dose (95% confidence interval)
Proteus vulgaris [31] = assay: as §4; how it was run: as §2
Proteus vulgaris [32] = assay: In vivo antibacterial activity against Proteus vulgaris(UC no 347) infected mice after sc administration; how it was run: as §2
[33] = system: Peptoniphilus asaccharolyticus; assay: In vitro antibacterial activity against the anaerobic Peptococcus asaccharolyticus (Strain UC no.6214); how it was run: as §6
Finegoldia magna = assay: In vitro antibacterial activity against the anaerobic Peptococcus magnus(Strain UC no.6258); how it was run: as §6
Cutibacterium acnes = assay: In vitro antibacterial activity against the anaerobic Propionibacterium acnes(Strain UC no.6564); how it was run: as §6
Staphylococcus aureus [34] = assay: In vitro antibacterial activity against the aerobic Staphylococcus aureus (Strain UC no.6687); how it was run: as §7
Staphylococcus aureus [35] = assay: In vitro antibacterial activity against the aerobic Staphylococcus aureus (Strain UC no.6690); how it was run: as §7
Staphylococcus aureus [36] = assay: In vivo antibacterial activity against Staphylococcus aureus (UC no 76) infected mice after sc administration (value in parenthesis is 95% confidence interval); how it was run: as §2
Staphylococcus aureus [37] = assay: In vivo antibacterial activity against Staphylococcus aureus(UC 76) infected mice after oral administration (value in parenthesis is 95% confidence interval); how it was run: as §2
Streptococcus pyogenes [38] = assay: In vivo antibacterial activity against Streptococcus pyogenes (UC no 152) infected mice after sc administration (value in parenthesis is 95% confidence interval); how it was run: as §2
Streptococcus pneumoniae = assay: In vivo antibacterial activity against Streptococcus pneumoniae I(UC 41) infected mice after oral administration (value in parenthesis is 95% confidence interval); how it was run: as §2
Enterococcus faecalis = assay: In vitro antibacterial activity against the aerobic […] (Strain UC no.694); how it was run: as §7
Bacteroides fragilis [39] = assay: In vitro antibacterial activity against the anaerobic Bacteroides fragilis (Strain UC no.6513); how it was run: as §6
Klebsiella pneumoniae [40] = assay: as §5; how it was run: as §2
Streptococcus pyogenes [41] = assay: In vivo antibacterial activity against Streptococcus pyogenes(UC 152) infected mice after oral administration (value in parenthesis is 95% confidence interval); how it was run: as §2

## CCC[C@@H]1C[C@@H](C(=O)N[C@@H]([C@H]2O[C@H](SC)[C@H](O)[C@@H](O)[C@H]2O)[C@H](C)Cl)N(C)C1 [CLINDAMYCIN]
Mus musculus [1]
  CD50: >400 mg/kg
Mus musculus [2]
  CD50: >160 mg/kg
Mus musculus [3]
  CD50: >320 mg/kg
Mus musculus [4]
  CD50: >160 mg/kg
Mus musculus [5]
  CD50: 53 mg/kg
Mus musculus [6]
  CD50: >160 mg/kg
Mus musculus [7]
  CD50: 20 mg/kg
Mus musculus [8]
  CD50: 12.3 mg/kg
Mus musculus [9]
  CD50: 2.3 mg/kg
Mus musculus [10]
  CD50: >400 mg/kg
Mus musculus [11]
  CD50: >400 mg/kg
Mus musculus [12]
  CD50: 37.9 mg/kg
Mus musculus [13]
  CD50: >400 mg/kg
Mus musculus [14]
  CD50: 40 mg/kg

## CC[C@@H]1CCN[C@H](C(=O)N[C@@H]([C@H]2O[C@H](SC)[C@H](O)[C@@H](O)[C@H]2O)[C@H](C)Cl)C1 [PIRLIMYCIN]
Actinomyces naeslundii
  MIC: 0.25 µg/mL (≈ 0.608 µM)
Bacteroides fragilis [15]
  MIC: 2 µg/mL (≈ 4.87 µM)
Bacteroides fragilis [16]
  MIC: 15.6 µg/mL (≈ 38 µM)
Bacteroides fragilis [17]
  MIC: 0.25 µg/mL (≈ 0.608 µM)
[18]
  MIC: 0.5 µg/mL (≈ 1.22 µM)
Clostridioides difficile [19]
  MIC: 3.9 µg/mL (≈ 9.49 µM)
Clostridioides difficile [20]
  MIC: 125 µg/mL (≈ 304 µM)
Clostridioides difficile [21]
  MIC: 3.9 µg/mL (≈ 9.49 µM)
Clostridium novyi
  MIC: 0.12 µg/mL (≈ 0.292 µM)
Clostridium perfringens [22]
  MIC: 0.12 µg/mL (≈ 0.292 µM)
Clostridium perfringens [23]
  MIC: 0.12 µg/mL (≈ 0.292 µM)
[24]
  MIC: 0.06 µg/mL (≈ 0.146 µM)
Clostridium tertium
  MIC: 7.8 µg/mL (≈ 19 µM)
Escherichia coli
  CD50: >400 mg/kg
Eggerthella lenta
  MIC: 1 µg/mL (≈ 2.43 µM)
Eubacterium limosum
  MIC: 2 µg/mL (≈ 4.87 µM)
Fusobacterium varium
  MIC: 3.9 µg/mL (≈ 9.49 µM)
[25]
  MIC: 0.06 µg/mL (≈ 0.146 µM)
Fusobacterium nucleatum [26]
  MIC: 0.06 µg/mL (≈ 0.146 µM)
Fusobacterium nucleatum [27]
  MIC: 0.12 µg/mL (≈ 0.292 µM)
Klebsiella pneumoniae [28]
  CD50: >320 mg/kg
Pasteurella multocida [29]
  MIC: 62.5 µg/mL (≈ 152 µM)
Pasteurella multocida [30]
  CD50: 400 mg/kg
Plasmodium berghei
  CD50: 16 mg/kg
Proteus vulgaris [31]
  CD50: >400 mg/kg
Proteus vulgaris [32]
  CD50: >160 mg/kg
[33]
  MIC: 0.25 µg/mL (≈ 0.608 µM)
Finegoldia magna
  MIC: 0.06 µg/mL (≈ 0.146 µM)
Cutibacterium acnes
  MIC: 0.12 µg/mL (≈ 0.292 µM)
Staphylococcus aureus [34]
  MIC: 0.2 µg/mL (≈ 0.487 µM)
Staphylococcus aureus [35]
  MIC: 0.2 µg/mL (≈ 0.487 µM)
Staphylococcus aureus [36]
  CD50: 0.4 mg/kg
Staphylococcus aureus [37]
  CD50: 2.9 mg/kg
Streptococcus pyogenes [38]
  CD50: 0.25 mg/kg
Streptococcus pneumoniae
  CD50: 20.3 mg/kg
Enterococcus faecalis
  MIC: 6.25 µg/mL (≈ 15.2 µM)
Bacteroides fragilis [39]
  MIC: 0.12 µg/mL (≈ 0.292 µM)
Klebsiella pneumoniae [40]
  CD50: >400 mg/kg
Streptococcus pyogenes [41]
  CD50: 2.9 mg/kg
